Screening results (PubChem BioAssay)
Most compounds without a hit are left out; they make up all but 1.9% or so of the library.
FAS-TE inh – blocks the thioesterase domain of human fatty acid synthase. P49327. recombinant FAS-TE, OMFH fluorogenic substrate, fluorescence endpoint. inhibition, % at 15 µM. 360,000 compounds, 0.67% hits;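 active = compounds whose normalised, plate-corrected inhibition of enzyme fluorescence in the single-dose primary screen is 50% or more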
SUMO1 PPI mod – SUMO1-SIM interaction modulation | SUMO1 binding to a labelled peptide, TR-FRET, 1 h | inhibition, % at 20 µM | 360,000 compounds, 0.33% hits | P63165 | AID 602429; in the data active = inhibition above about 37%
Target sequence (P63165 whole entry, looked up): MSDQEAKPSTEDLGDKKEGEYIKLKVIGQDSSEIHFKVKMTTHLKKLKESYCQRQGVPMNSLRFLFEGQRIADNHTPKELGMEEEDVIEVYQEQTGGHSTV
LMPTP block – blocks human LMPTP phosphatase. P24666. recombinant LMPTP-A, OMFP fluorogenic substrate, fluorescence intensity. inhibition, % at 20 µM. 360,000 compounds, 0.22% hits;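 active = compounds that cut the enzyme signal by at least half of the control window in the single-dose screen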
Target sequence (P24666 whole entry, looked up): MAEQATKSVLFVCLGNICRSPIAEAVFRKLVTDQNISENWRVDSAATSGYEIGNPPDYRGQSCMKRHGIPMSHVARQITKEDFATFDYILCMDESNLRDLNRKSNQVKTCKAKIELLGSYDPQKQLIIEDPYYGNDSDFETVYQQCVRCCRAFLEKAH
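Assay system: LMPTP-A enzyme. Input: 0.625 nM LMPTP-A final. Probe or stimulus: 400 µM OMFP. Compound dosing: single 20 µM dose. Schedule: 50 min dark incubation at room temperature. Detection: fluorescence intensity of OMFP turnover product. Read-out: percent inhibition versus substrate-only and uninhibited controls. Benchmarks: no-enzyme low control, uninhibited high control.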
STEP inh – STEP (human) phosphatase inhibition. P54829. recombinant STEP, OMFP fluorogenic substrate, fluorescence. inhibition, % at 20 µM. 360,000 compounds, 0.25% hits;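 active = inhibition at 20 µM, scaled per plate between control wells, above about 37%, limit read from the data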
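Measure: Control-normalized % inhibition with plate pattern correction | Test system: STEP phosphatase, cell-free reaction | Medium: pH 6.0 Bis-Tris with DTT and Tween 20 | Technique: Fluorescence, 480/540 nm | Times: Reaction 20 min, ambient temperature | Doses: Single compound dose of 20 µM, 1% DMSO final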
Scp1 inh – Scp-1 (human) phosphatase inhibition; Q9GZU7; Recombinant Scp1, phosphopeptide, malachite green phosphate absorbance; inhibition, % at 20 µM; 340,000 compounds, 0.88% hits;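 active = inhibition above about 50% at 20 µM, limit read from the data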
Target sequence (Q9GZU7 76-261 limits assumed): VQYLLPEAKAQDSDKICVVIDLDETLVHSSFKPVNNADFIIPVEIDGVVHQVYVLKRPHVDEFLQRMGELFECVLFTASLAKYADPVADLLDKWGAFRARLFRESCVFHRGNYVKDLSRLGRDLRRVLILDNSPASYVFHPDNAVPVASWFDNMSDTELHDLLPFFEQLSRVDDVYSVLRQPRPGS
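System: SCP-1 catalytic domain; Reagent: Phospho 17-mer peptide substrate; Doses: one concentration, 20 µM, with 1.0% DMSO; Incubation: 45 min room-temperature reaction, 5 min colour, 30 min stabiliser; Signal: Phosphate-binding colour reagent, absorbance read at 630 nm.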
FAS-TE inh conf – confirmation of human fatty acid synthase thioesterase inhibitors | shares compounds with FAS-TE inh | recombinant FAS-TE, OMFH fluorogenic substrate, fluorescence | inhibition, % at 15 µM | 2,300 compounds, 45% hits;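 active = compounds inhibiting the enzyme by at least 50% at 15 µM in any one of the replicates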
A number is an active result; n = inactive; x = not tested or not shown.

SMILES	FAS-TE inh	SUMO1 PPI mod	LMPTP block	STEP inh	Scp1 inh	FAS-TE inh conf
O=C(CCCc1ccccc1)N=C1SC2CS(=O)(=O)CC2N1c1ccccc1F (configuration not stated)	n	n	n	n	n	x
CCCCCCCCN1C(=O)[C@H](CC(=O)N2CCN(C(=O)OCC)CC2)C[C@@]2(C(=O)OC)CCCCC=C12	n	n	n	x	x	x
CCOC1=C2[C@H](c3cccc(Cl)c3)N(S(=O)(=O)c3ccc(C)cc3)C[C@H]2n2c(=O)n(-c3ccccc3)c(=O)n2C1	70	n	n	n	x	n
CCOC(=O)C1=CC[C@H]2c3c(c4ccccc4n3C)C(=O)C1N2C(=O)OC(C)(C)C	63	n	n	n	n	46
CCC(C)(C)C1CCc2[nH]nc(C(=O)NCCCNC(=O)OC(C)(C)C)c2C1 (configuration not stated)	69	n	n	n	n	50
COc1ccc(CN2CCN(c3nc4ccccc4s3)CC2)cc1	n	n	n	n	n	x
CC[C@H](C)[C@H]1O[C@]2(CC[C@@H]1C)C[C@@H]1C[C@@H](CC=C(C)[C@@H](O[C@H]3C[C@H](OC)[C@@H](O[C@H]4C[C@H](OC)[C@@H](O)[C@H](C)O4)[C@H](C)O3)[C@@H](C)C=CC=C3CO[C@@H]4[C@H](O)C(C)=C[C@@H](C(=O)O1)[C@]34O)O2	54	n	n	n	n	n
NC(=S)n1[nH]c(-c2ccc([N+](=O)[O-])cc2)c(N=Nc2ccc(Cl)cc2)c1=O	66	87	n	n	n	40
Cc1cc(C)c(C(=O)COC(=O)c2cc([N+](=O)[O-])ccc2N2CCOCC2)cc1C	57	n	n	n	n	n
Cc1c(Cl)c([N+](=O)[O-])nn1CCCC(=O)N1CCN(c2ccccc2)CC1	n	n	n	n	n	x
Cc1cc(Br)ccc1NC(=O)CN(C)C(=O)c1cc([N+](=O)[O-])ccc1N1CCOCC1	64	n	n	n	n	77
Cc1ccc(C(=O)Nc2ccncc2)c(Cl)c1	n	n	n	n	n	x
CCC(=O)Nc1cccc(C(=O)c2ccc(C)c(C)c2)c1	n	n	n	n	n	x
COc1cccc(-n2c(CN3CCN(c4ccccn4)CC3)nc3ccc([N+](=O)[O-])cc3c2=O)c1	80.9	n	n	n	n	81.4
CN(CC(=O)Nc1ccc(Cl)c(C(F)(F)F)c1)C(=O)C1CC(=O)N(c2ccc3c(c2)OCCO3)C1 (configuration not stated)	54	n	n	n	x	27
O=C1OCCN1C(=O)[C@H]1[C@H](c2ccccc2)C(c2ccccc2)=NN1c1ccc(Br)cc1	90.3	n	n	n	n	n
O=C(CNC(=O)c1ccc2c(c1)OCO2)N/N=C/c1cccc([N+](=O)[O-])c1	55	n	n	n	n	n
O=C(NC(c1ccccc1)c1ccsc1)C1CCN(CCOc2ccc(Cl)cc2Cl)CC1 (configuration not stated)	n	n	n	n	x	x
Nc1sc(Cc2ccccc2)cc1C(=O)c1c(-c2ccccc2)[nH]c2ccccc12	x	n	n	x	x	x
CC(=O)Nc1ccc(NC(=O)CCS(=O)(=O)c2ccc3c(c2)oc(=O)n3C)cc1	n	n	n	n	n	x
Cc1ccc(C(=O)NCCSCc2ccc(Cl)cc2Cl)cc1[N+](=O)[O-]	51	n	n	n	n	n
O=C(COC(=O)c1cc([N+](=O)[O-])ccc1NCCO)c1ccc(Cl)cc1	n	n	n	n	n	x
CCCCCCCCN1C(=O)[C@H](CC(=O)NCCCN2CCCC2=O)C[C@@]2(C(=O)OC)CC(C)(C)CC=C12	x	n	n	x	x	x
O=C1CCC(C(=O)OCC(=O)Nc2ccccc2Br)=NN1	n	n	n	n	x	x
NC(=O)c1cc(S(=O)(=O)NCCCc2ccccc2)cs1	n	n	n	n	n	x
SMILES	FAS-TE inh	SUMO1 PPI mod	LMPTP block	STEP inh	Scp1 inh	FAS-TE inh conf
COc1cccc(C(=O)NC2C(=O)N3C(C(=O)O)=C(COC(C)=O)CSC23)c1 (configuration not stated)	n	n	n	n	n	x
CCOC(=O)C1=C[C@@H](c2ccccc2)N(S(=O)(=O)c2ccc(C)cc2)[C@H]1c1ccccc1Cl	n	n	n	n	x	x
O=C(O)CC(NC(=O)CC(c1ccccc1)c1ccccc1)c1cccc([N+](=O)[O-])c1 (configuration not stated)	56	n	n	n	n	66
COc1cc([N+](=O)[O-])ccc1NC(=S)NNC(=O)CCC(=O)Nc1ccccc1Cl	n	n	n	n	n	x
C/C=C/C(=O)N1CC2(CC(c3cccc(NC(=O)CC)c3)=NO2)C[C@H]1C(N)=O (some centres not stated)	n	n	n	n	n	x
O=c1c2c3c(sc2nc(NCCO)n1CCc1ccccc1)CCCCC3	50	n	n	n	n	n
C=CCCC(=O)Nc1nc(C)c(-c2csc(Nc3cc(OC)ccc3OC)n2)s1	n	n	n	n	n	x
CC(=O)c1cccc(-c2ccnc3c2CC(C(=O)Nc2ccc(C(C)C)cc2)O3)c1 (configuration not stated)	55	n	n	n	x	59
CN(C)N1C(N)=C(C#N)C(c2ccccc2)C2=C1CC(C)(C)CC2=O (configuration not stated)	n	n	n	n	n	x
Cc1ccc(-c2nc(NC(=O)CSc3ncn[nH]3)ns2)cc1	n	n	n	n	n	x
O=[N+]([O-])c1ccc(Sc2n[nH]c(-c3ccc(Cl)cc3Cl)n2)nc1	62.8	n	n	n	n	59.9
O=C(NC1CCCC1)C(c1cccs1)N(C(=O)c1csnn1)c1ccccc1F (configuration not stated)	n	n	n	n	n	x
COc1ccc(N2C(=O)C3ON(C4SC(=S)N(C)C4(C)C)C(c4ccc(Cl)cc4)C3C2=O)cc1 (configuration not stated)	71	n	n	n	n	n
CC1CCCN(C(=O)COC(=O)c2cc([N+](=O)[O-])ccc2N2CCOCC2)C1 (configuration not stated)	81.3	n	n	n	n	83.6
O=C1OCCN1C(=O)[C@H]1[C@H](c2ccc([N+](=O)[O-])cc2)C(c2ccc(F)cc2)=NN1c1ccccc1	84	n	n	n	n	n
CC(=O)N1N=C(c2cccc([N+](=O)[O-])c2)OC1c1cccc(Br)c1 (configuration not stated)	53.9	n	n	n	n	60.1
C/C(=C\c1ccc(C(=O)O)cc1)c1ccc2c(c1)C(C)(C)CCC2(C)C	72.8	n	n	n	n	n
Cc1cc(/C=N/NC(=O)c2ccncc2)c(C)n1-c1ccccc1	n	n	n	n	n	x
CCOC(=O)[C@]12CCC=C1N(Cc1ccccc1)C(=O)[C@H](CC(=O)NCc1cccs1)C2	n	n	n	x	x	x
Cn1ncc2c(Nc3cccc(Cl)c3)nc(Nc3cccc(Cl)c3)nc21	56.6	n	n	n	n	n
Cc1nn(CCc2nn[nH]n2)c2nc(-c3ccc(C4CCCCC4)cc3)cc(C(F)(F)F)c12	69	40	n	n	n	n
CCCCCCCCCCCCCCCCCCNc1ccn(C2OC(COP(=O)(O)OCC3OC(n4cc(F)c(=O)[nH]c4=O)CC3O)C(O)C2O)c(=O)n1 (configuration not stated)	55	n	n	n	n	n
